Measurements from ChEMBL document CHEMBL3407434, “Antivascular and anti-parasite activities of natural and hemisynthetic flavonoids from New Caledonian Gardenia species (Rubiaceae)” (Eur J Med Chem, 2015).
pIC50: −log10 of the molar value.

What was measured:
[1] = Cytotoxicity against rat L6 cells assessed as viable cells at 10 uM after 72 hrs by MTT assay relative to control; assay type: cell-based; conditions: read-out: Activity
How it was run: (§1)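 L6 rat skeletal myoblasts, about 4 × 10^4 cells/well, dosed 24 h after seeding at 10 and 1 µM, in triplicate. After 72 h, MTT was added for 2 h, formazan was dissolved in detergent for 2 h at room temperature in the dark, and absorbance was read at 570 nm. Results are given as percent viable cells.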

[2] = Cytotoxicity against rat L6 cells assessed as viable cells at 1 uM after 72 hrs by MTT assay relative to control; assay type: cell-based; conditions: read-out: Activity; how it was run: as §1
[3] = tested on: B16; experiment: Cytotoxicity against mouse B16 cells assessed as cell viability after 48 hrs by MTT assay; assay type: cell-based; conditions: B16, 48 h
How it was run: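 B16 murine melanoma cells, 5000/well, treated 24 h after plating. Compounds were tested at 0.01 to 100 µM final (DMSO stock 2.5 mg/mL), in triplicate, for 48 h at 37 °C under 5% CO2.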

[4] = Antivascular activity in human EAhy926 cells assessed as concentration require to adopt rounding shape after 2 hrs by microscopic analysis; assay type: functional, EA.hy 926
[5] = tested on: Leishmania amazonensis; experiment: Leishmanicidal activity against promastigote stage of Leishmania amazonensis MHOM/BR/PH8 after 48 hrs by MTT assay; assay type: functional, organism-based; conditions: MHOM/BR/PH8, 48 h
How it was run: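 L. amazonensis MHOM/BR/PH8 promastigotes in Schneider's medium with 20% heat-inactivated FCS, at 10^5 per well in log phase. MTT was added for 4 h at 37 °C, formazan dissolved in DMSO and read at 570 nm. Amphotericin B was the reference drug.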

[6] = tested on: Plasmodium falciparum; experiment: Antiplasmodial activity against Plasmodium falciparum FcB1/Columbia infected in human red blood cells assessed as parasite growth inhibition at 10 uM after 48 hrs by [3H]-hypoxanthine incorporation assay relative to control; assay type: functional; conditions: read-out: GI
How it was run: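 P. falciparum FcB1 (Colombia) grown in human red cells, in triplicate. Screened at 50 and 10 µM in 96-well plates for 48 h at 37 °C under reduced oxygen, then [3H]-hypoxanthine was added and incorporation counted. Counts per minute are given as percent of untreated controls.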

[7] = tested on: Plasmodium falciparum; experiment: Antiplasmodial activity against Plasmodium falciparum FcB1/Columbia infected in human red blood cells assessed as parasite growth inhibition after 48 hrs by [3H]-hypoxanthine incorporation assay; assay type: functional, organism-based
How it was run: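 P. falciparum FcB1 (Colombia) grown in human red cells, in triplicate. Screened at 50 and 10 µM in 96-well plates for 48 h at 37 °C under reduced oxygen, then [3H]-hypoxanthine was added and incorporation counted. Counts per minute are given as percent of untreated controls. Selected compounds were then re-run at 100 to 0.195 µM, with IC50 taken from sigmoidal inhibition curves.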

[8] = tested on: Trypanosoma brucei gambiense; experiment: Antitrypanosomal activity against Trypanosoma brucei gambiense Feo assessed as parasite growth inhibition at 50 uM after 72 hrs by fluorescence assay relative to control; assay type: functional; conditions: read-out: GI
How it was run: (§2)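 Bloodstream-form T. b. gambiense Feo at 10^5 parasites/mL, screened at 50 and 10 µM in triplicate. Incubated 72 h at 37 °C under 5% CO2. Values are percent of untreated controls. Pentamidine served as positive control.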

[9] = tested on: Trypanosoma brucei gambiense; experiment: Antitrypanosomal activity against Trypanosoma brucei gambiense Feo assessed as parasite growth inhibition at 10 uM after 72 hrs by fluorescence assay relative to control; assay type: functional; conditions: read-out: GI; how it was run: as §2
[10] = target: Tubulin (Homo sapiens) (UniProt P68371+Q9H4B7+P0DPH7+P68366+Q13509+Q71U36+P04350+Q3ZCM7+P07437+P68363+Q9BQE3+Q6PEY2+Q13885+Q9BVA1+Q9BUF5); experiment: Inhibition of tubulin (unknown origin) polymerization at 30 uM preincubated for 45 mins followed by GTP addition measured after 2 hrs by fluorescence assay relative to control; assay type: protein-complex assay
[11] = target: Tubulin; experiment: Inhibition of tubulin (unknown origin) polymerization preincubated for 45 mins followed by GTP addition measured after 2 hrs by fluorescence assay; assay type: protein-complex assay, Homo sapiens
[12] = tested on: Trypanosoma brucei gambiense; experiment: Antitrypanosomal activity against Trypanosoma brucei gambiense Feo assessed as parasite growth inhibition after 72 hrs by fluorescence assay; assay type: functional, organism-based
How it was run: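 Bloodstream-form T. b. gambiense Feo at 10^5 parasites/mL, screened at 50 and 10 µM in triplicate. Incubated 72 h at 37 °C under 5% CO2. Resazurin (45 µM final) was added for 4 h at 37 °C, followed by 22 h at room temperature, and fluorescence read at ex 535/em 590 nm. Values are percent of untreated controls. […] Pentamidine served as positive control.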

| SMILES | viability at 72 h, 10 µM [1] [%] | viability at 72 h, 1 µM [2] [%] | pIC50 [3] | Activity [4] [µM] | pIC50 [5] | inhibition of growth at 10 µM [6] [%] | pIC50 [7] | IC90 [7] [µM] | inhibition of growth at 50 µM [8] [%] | inhibition of growth at 10 µM [9] [%] | inhibition [10] [%] | pIC50 [11] | pIC50 [12] |
| --- | --- | --- | --- | --- | --- | --- | --- | --- | --- | --- | --- | --- | --- |
| COc1cc(-c2oc3cc(OC)c(OC)c(OC)c3c(=O)c2OC)cc(OC)c1OC | 81.2 | 93.8 | < 4.00 | >100 | 4.50 | 35 | 5.24 | 10.8 | 72.4 | 25.9 | – | – | – |
| COc1ccc(-c2oc3cc(O)c(OC)c(O)c3c(=O)c2OC)cc1 [SANTIN] | 40.8 | 90.9 | 4.34 | 12.5 | 4.20 | 0 | – | – | 83.1 | 33.2 | 100 | 5.24 | – |
| COc1ccc(-c2oc3cc(O)c(OC)c(O)c3c(=O)c2OC)cc1OC | 94.7 | 99.7 | 4.54 | 25 | 5.09 | 21.3 | – | – | 99.8 | 76.2 | 75.1 | 4.71 | – |
| N=C(N)c1ccc(OCCCCCOc2ccc(C(=N)N)cc2)cc1 [PENTAMIDINE] | – | – | – | – | – | – | – | – | – | – | – | – | 8.15 |
| COc1ccc(-c2oc3cc(OC)c(OC)c(O)c3c(=O)c2OC)cc1 | 96.5 | 85.3 | < 4.00 | >100 | 4.83 | 0 | – | – | 8 | 18.3 | – | – | – |
| COc1cc(O)c2c(=O)c(OC)c(-c3ccc(O)cc3)oc2c1 [KUMATAKENIN] | 38.7 | 81.3 | 4.24 | 50 | 4.64 | 7.2 | – | – | 26.4 | 25.2 | – | – | – |
| COc1cc(-c2oc3cc(O)c(OC)c(O)c3c(=O)c2OC)cc(O)c1OC | 44.2 | 97.6 | 4.47 | 1.6 | 4.99 | 0 | – | – | 82.6 | 37.8 | 99 | 4.75 | – |
| COc1ccc(-c2oc3cc(OC)cc(O)c3c(=O)c2OC)cc1 | 100 | 99.1 | < 4.00 | 100 | 4.48 | 3.9 | – | – | 19.9 | 4.6 | – | – | – |
| COc1cc(-c2oc3cc(OC)c(OC)c(O)c3c(=O)c2OC)cc(OC)c1OC | 53.5 | 99.2 | 4.94 | >100 | 4.66 | 21.7 | – | – | 40.5 | 17.6 | – | – | – |
| COc1ccc(-c2oc3cc(OC)c(OC)c(OC)c3c(=O)c2OC)cc1 | 93.6 | 88.3 | < 4.00 | 50 | 4.43 | 0 | – | – | 24.9 | 29.4 | – | – | – |
| COc1cc(-c2oc3cc(O)c(OC)c(O)c3c(=O)c2OC)cc(OC)c1OC | 78.2 | 96.1 | 4.04 | 12.5 | 5.02 | 13.2 | – | – | 38.1 | 42.9 | 69.9 | 4.67 | – |
| C[C@@H]1[C@H](O)[C@@H](C)/C=C/C=C/C=C/C=C/C=C/C=C/C=C/[C@H](O[C@@H]2O[C@H](C)[C@@H](O)[C@H](N)[C@@H]2O)C[C@@H]2O[C@](O)(C[C@@H](O)C[C@@H](O)[C@H](O)CC[C@@H](O)C[C@@H](O)CC(=O)O[C@H]1C)C[C@H](O)[C@H]2C(=O)O [AMPHOTERICIN B] | – | – | – | – | 7.14 | – | – | – | – | – | – | – | – |
| COc1c(O)cc2oc(-c3ccc(O)cc3)c(OC)c(=O)c2c1O [3,6-DIMETHOXY KAEMPFEROL] | 73.5 | 86.2 | 4.13 | >100 | 5.09 | 0 | – | – | 88.8 | 40.7 | – | – | – |
| COc1c(-c2ccc(O)cc2)oc2cc(O)cc(O)c2c1=O [ISOKAEMPFERIDE] | 61 | 85 | 4.12 | >100 | 4.84 | 2.9 | – | – | 93.4 | 36.6 | – | – | – |
| COc1ccc(/C=C\c2cc(OC)c(OC)c(OC)c2)cc1O [COMBRETASTATIN A4] | – | – | – | 0.27 | – | – | – | – | – | – | – | – | – |
| CC(=O)Oc1ccc(-c2oc3cc(OC(C)=O)cc(O)c3c(=O)c2OC(C)=O)cc1 | 94.8 | 90.2 | 4.40 | >100 | 4.91 | 7.6 | – | – | 5.6 | 0 | – | – | – |
| O=c1c(O)c(-c2ccc(O)cc2)oc2cc(O)cc(O)c12 [KAEMPFEROL] | 100 | 93.8 | 4.27 | >100 | 4.56 | 0 | – | – | 86.5 | 55.1 | – | – | – |
| COc1c(O)c(OC)c2oc(-c3ccc(O)cc3)c(OC)c(=O)c2c1O | 80.4 | 88.4 | < 4.00 | >100 | 4.56 | 0.6 | – | – | 50.7 | 14.6 | – | – | – |
